Measurements: ChEMBL document CHEMBL4017517, “Small Molecule Inhibitors Simultaneously Targeting Cancer Metabolism and Epigenetics: Discovery of Novel Nicotinamide Phosphoribosyltransferase (NAMPT) and Histone Deacetylase (HDAC) Dual Inhibitors” (J Med Chem, 2017)
The source made the active and inactive calls. No cut-off for these calls is given here.

How the values were obtained:
[1] = biological target: Nicotinamide phosphoribosyltransferase (Homo sapiens, UniProt P43490); assay: Inhibition of human recombinant NAMPT using NAM as substrate preincubated for 5 mins followed by substrate addition measured after 15 mins by fluorescence assay
Homo sapiens = species on record: Homo sapiens; assay: Inhibition of HDAC in human HCT116 cells assessed as increase in acetylated histone H4 level after 24 hrs by Western blot analysis; type: cell-based
How it was run: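 HCT116 cells treated at 1 and 5 μM for 24 h; DMSO-volume control. PBS-washed, RIPA-lysed on ice 30 min, centrifuged 12000 × g 15 min at 4 °C. 30 μg protein separated by SDS-PAGE, blotted to PVDF, blocked 5% BSA 2 h. Incubated with acetyl-histone H3 or H4 primary antibody overnight at 4 °C, then secondary antibody; infrared imaging.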

HCT-116 [2] = assay: Induction of apoptosis in human HCT116 cells assessed as necrotic cells at 5 uM after 72 hrs by Annexin V-FITC/propidium iodide staining-based flow cytometric analysis (reference value: 1.25%); type: functional
How it was run: (§1)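 HCT116 cells seeded at 5×10^5 cells/mL in six-well plates, treated at 5 μM for 72 h alongside vehicle. Cells trypsinized, washed twice in cold PBS, and resuspended in 1× binding buffer. Stained with annexin V-FITC 15 min at room temperature, then PI 15 min in dark, then flow cytometry.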

HCT-116 [3] = assay: Induction of apoptosis in human HCT116 cells assessed as late apoptotic cells at 5 uM after 72 hrs by Annexin V-FITC/propidium iodide staining-based flow cytometric analysis (reference value: 3.33%); type: functional; how it was run: as §1
[4] = Plasma clearance in Sprague-Dawley rat at 2 mg/kg, ip; type: ADME, organism-based
How it was run: (§2)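 Sprague-Dawley rats given a single ip dose of 2 mg/kg. Plasma concentration–time profile used to derive terminal half-life, Cmax, plasma clearance and Vss.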

HCT-116 [5] = assay: Induction of autophagy in human HCT116 cells assessed as decrease in P-62 level at 5 uM after 24 to 72 hrs by Western blot analysis; type: functional, cell-based
How it was run: (§3)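 HCT116 cells exposed to 5 μM for 24, 48 and 72 h; DMSO control. Lysed in RIPA on ice, cleared 12000 × g. 30 μg protein per lane on SDS-PAGE, transferred to PVDF, blocked in 5% BSA. Probed overnight at 4 °C for LC3-II and P-62, then secondary antibody 1.5 h. Infrared imaging detection with quantification.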

HCT-116 [6] = assay: Induction of apoptosis in human HCT116 cells assessed as early apoptotic cells at 5 uM after 72 hrs by Annexin V-FITC/propidium iodide staining-based flow cytometric analysis (reference value: 7.82%); type: functional; how it was run: as §1
HepG2 = assay: cells; type: functional, cell-based; details: Homo sapiens, HepG2, 72 h
Rattus norvegicus = assay: Volume of distribution at steady state in Sprague-Dawley rat at 2 mg/kg, ip; type: ADME, organism-based; details: in vivo; how it was run: as §2
HCT-116 [7] = assay: animal or person; type: functional, Homo sapiens; details: Mus musculus, HCT-116, ip, read-out: TGI
HCT-116 [8] = assay: Induction of apoptosis in human HCT116 cells assessed as early apoptotic cells at 5 uM after 72 hrs in presence of autophagy inhibitor wortmannin by Annexin V-FITC/propidium iodide staining-based flow cytometric analysis (reference value: 7.82%); type: functional
[9] = Cmax in Sprague-Dawley rat at 2 mg/kg, ip; type: ADME, organism-based; parameters: dose 2 mg/kg, route intraperitoneal; details: in vivo; how it was run: as §2
HCT-116 [10] = assay: Induction of autophagy in human HCT116 cells assessed as increase in LC3-2 level at 5 uM after 48 to 72 hrs by Western blot analysis; type: functional, cell-based; how it was run: as §3
HCT-116 [11] = assay: Cell cycle arrest in human HCT116 cells assessed as accumulation at G2 phase at 5 uM after 48 hrs by propidium iodide staining based flow cytometry (reference value: 5%); type: functional
Histone deacetylase 1 [12] = biological target: T1, Histone deacetylase 1 (Homo sapiens, UniProt Q13547); assay: Inhibition of human recombinant HDAC1 (1 to 482 residues) expressed in Baculovirus using Ac-Leu-Gly-Lys(Ac)-AMC as substrate preincubated for 5 mins followed by substrate addition measured after 30 mins by fluorescence assay
Histone deacetylase 1 [13] = biological target: T1, Histone deacetylase 1; assay: Inhibition of human recombinant HDAC1 (1 to 482 residues) expressed in Baculovirus using Ac-Leu-Gly-Lys(Ac)-AMC as substrate after 3 hrs by fluorescence assay
[14] = biological target: T2, Protein deacetylase HDAC6 (Homo sapiens, UniProt Q9UBN7); assay: Inhibition of human recombinant HDAC6 expressed in Baculovirus infected Sf9 cells using Ac-Leu-Gly-Lys(Ac)-AMC as substrate preincubated for 5 mins followed by substrate addition measured after 30 mins by fluorescence assay
T2 sequence (Q9UBN7 whole entry): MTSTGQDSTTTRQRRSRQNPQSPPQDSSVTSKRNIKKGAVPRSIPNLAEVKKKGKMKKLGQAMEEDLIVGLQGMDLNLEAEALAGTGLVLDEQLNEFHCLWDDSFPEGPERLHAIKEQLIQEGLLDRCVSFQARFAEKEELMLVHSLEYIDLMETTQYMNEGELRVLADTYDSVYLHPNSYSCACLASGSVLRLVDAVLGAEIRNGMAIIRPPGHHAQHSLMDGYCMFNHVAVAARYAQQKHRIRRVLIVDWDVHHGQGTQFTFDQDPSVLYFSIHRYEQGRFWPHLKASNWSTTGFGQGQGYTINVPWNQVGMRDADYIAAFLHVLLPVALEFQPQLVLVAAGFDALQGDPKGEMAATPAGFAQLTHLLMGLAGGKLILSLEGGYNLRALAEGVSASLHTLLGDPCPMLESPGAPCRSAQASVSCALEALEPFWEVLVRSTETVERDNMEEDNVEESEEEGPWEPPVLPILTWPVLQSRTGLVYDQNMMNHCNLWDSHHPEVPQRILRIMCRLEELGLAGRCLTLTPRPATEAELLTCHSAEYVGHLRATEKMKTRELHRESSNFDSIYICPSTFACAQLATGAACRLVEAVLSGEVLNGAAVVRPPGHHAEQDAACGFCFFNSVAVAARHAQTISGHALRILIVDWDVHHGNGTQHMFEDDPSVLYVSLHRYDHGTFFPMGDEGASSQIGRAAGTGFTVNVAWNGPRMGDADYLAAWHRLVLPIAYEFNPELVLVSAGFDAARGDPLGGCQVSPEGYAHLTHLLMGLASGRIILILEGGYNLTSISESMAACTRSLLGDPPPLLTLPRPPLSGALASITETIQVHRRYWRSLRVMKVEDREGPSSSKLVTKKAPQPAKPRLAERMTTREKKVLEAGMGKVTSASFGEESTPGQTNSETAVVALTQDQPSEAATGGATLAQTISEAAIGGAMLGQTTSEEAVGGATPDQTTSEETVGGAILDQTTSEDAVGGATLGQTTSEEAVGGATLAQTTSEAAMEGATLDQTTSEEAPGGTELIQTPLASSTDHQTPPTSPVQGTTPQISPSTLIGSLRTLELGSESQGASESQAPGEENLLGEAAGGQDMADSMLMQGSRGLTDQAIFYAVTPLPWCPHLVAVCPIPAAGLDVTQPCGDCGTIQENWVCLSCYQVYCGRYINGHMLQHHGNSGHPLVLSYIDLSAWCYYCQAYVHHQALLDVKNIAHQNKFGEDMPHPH

T1 sequence (Q13547 whole entry, the tested form may be a part): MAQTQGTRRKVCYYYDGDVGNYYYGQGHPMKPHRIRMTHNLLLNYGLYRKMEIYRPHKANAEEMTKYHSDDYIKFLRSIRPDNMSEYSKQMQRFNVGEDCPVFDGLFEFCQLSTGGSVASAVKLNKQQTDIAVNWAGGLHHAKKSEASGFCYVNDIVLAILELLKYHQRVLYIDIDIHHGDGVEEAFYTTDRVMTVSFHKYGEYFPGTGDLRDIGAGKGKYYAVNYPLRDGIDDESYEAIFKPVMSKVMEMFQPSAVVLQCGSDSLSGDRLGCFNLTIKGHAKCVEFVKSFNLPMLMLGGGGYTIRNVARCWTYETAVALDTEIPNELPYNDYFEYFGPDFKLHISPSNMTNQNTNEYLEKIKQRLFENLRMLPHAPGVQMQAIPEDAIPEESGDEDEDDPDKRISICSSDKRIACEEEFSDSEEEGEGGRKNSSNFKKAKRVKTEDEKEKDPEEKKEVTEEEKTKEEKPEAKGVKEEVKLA
Chain of Nicotinamide phosphoribosyltransferase (P43490 whole entry): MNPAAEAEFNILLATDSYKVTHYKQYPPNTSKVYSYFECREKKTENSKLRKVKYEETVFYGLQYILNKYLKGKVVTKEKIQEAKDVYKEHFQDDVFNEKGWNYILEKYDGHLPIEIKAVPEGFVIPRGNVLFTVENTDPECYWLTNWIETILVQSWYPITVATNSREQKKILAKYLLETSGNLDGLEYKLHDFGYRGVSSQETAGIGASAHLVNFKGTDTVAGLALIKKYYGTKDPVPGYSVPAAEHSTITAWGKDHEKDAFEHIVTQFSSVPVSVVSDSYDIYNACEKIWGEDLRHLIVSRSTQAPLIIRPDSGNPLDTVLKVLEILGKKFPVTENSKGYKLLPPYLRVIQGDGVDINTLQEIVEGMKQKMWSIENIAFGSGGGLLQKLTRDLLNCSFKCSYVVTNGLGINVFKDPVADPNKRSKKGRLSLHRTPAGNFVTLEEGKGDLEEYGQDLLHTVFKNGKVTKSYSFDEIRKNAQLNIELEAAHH

- IC50 [1]: 31 nM
- CL/F [4]: 103 mL/min/kg
- IC50 (HepG2): 4500 nM
- Vdss (Rattus norvegicus): 6.229 L/kg
- Cmax [9]: 745 ng/mL
- IC50 (Histone deacetylase 1 [12]): 55 nM
- IC50 (Histone deacetylase 1 [13]): 24 nM
- IC50 [14]: > 100000 nM
SMILES: Nc1ccccc1NC(=O)c1ccc(Cn2cc(-c3ccc(C(=O)NCc4cccnc4)cc3)nn2)cc1
- inhibition (Homo sapiens): Active
- Activity (HCT-116 [2]): 2.43%
- Activity (HCT-116 [3]): 21.84%
- Activity (HCT-116 [5]): Active
- Activity (HCT-116 [6]): 22.15%
- inhibition in vivo at 25 mg/kg (HCT-116 [7]): 69%
- Activity (HCT-116 [8]): 12.46%
- Activity (HCT-116 [10]): inactive
- Activity (HCT-116 [11]): 39%
